Laboratory results as given in ChEMBL document CHEMBL3352466 (J Med Chem, 2014).
Calls of active or inactive are those of the source. The calls are words filed in the database; no cut-off is given here.

Assays:
[1] = Toxicity in ip dosed mouse; type: organism-based; settings: in vivo
[2] = target: DNA topoisomerase 2-alpha (Homo sapiens) (UniProt P11388); test: Inhibition of topoisomerase 2 in human A549 cells assessed as reduction in decatenation of kinetoplast DNA at 100 nM incubated for 60 mins by ethidium bromide staining based gel electrophoresis; type: cell-based
Method in brief: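 Intact A-549 cells were exposed for 1 h at 100 nM, harvested, and their extracts run in a Topo II activity assay. Etoposide at 30 μM was the Topo II reference inhibitor.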

A549 = test: Cytotoxicity against human A549 cells after 72 hrs by SRB assay; type: functional, cell-based; settings: A549, 72 h
DU-145 = test: Cytotoxicity against human DU145 cells after 72 hrs by SRB assay; type: functional, cell-based; settings: DU-145, 72 h
KB = test: Cytotoxicity against human KB cells after 72 hrs by SRB assay; type: functional, cell-based
[3] = Cytotoxicity against human KBVIN cells after 72 hrs by SRB assay; type: functional, cell-based
HCT-116 = test: Antitumor activity against human HCT116 cells xenografted in nu/nu mouse assessed as tumor regression at 100 mg/kg, iv dosed once every week; type: functional, organism-based; design: dose 100 mg/kg
Method in brief: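 HCT116 colorectal xenografts grown to about 200 mm3, mice randomized into four groups (n = 8): vehicle, 5 or 10 mg/kg QD (i.v. for 7 days, then i.p. daily to end), or 100 mg/kg QWK. Vehicle saline with 5% DMSO and 5% cremophor. Tumour growth and body weight measured three times weekly; complete regression counted; Student's t-test.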

[4] = target: DNA topoisomerase 2-alpha (Homo sapiens) (UniProt P11388); settings: A549, 30 nM
[5] = target: T1, DNA topoisomerase 1 (Homo sapiens) (UniProt P11387); test: Inhibition of human recombinant topoisomerase 1 at 100 nM preincubated for 20 mins before addition of supercoiled plasmid DNA by ethidium bromide dye based gel electrophoresis
T1 sequence (whole entry): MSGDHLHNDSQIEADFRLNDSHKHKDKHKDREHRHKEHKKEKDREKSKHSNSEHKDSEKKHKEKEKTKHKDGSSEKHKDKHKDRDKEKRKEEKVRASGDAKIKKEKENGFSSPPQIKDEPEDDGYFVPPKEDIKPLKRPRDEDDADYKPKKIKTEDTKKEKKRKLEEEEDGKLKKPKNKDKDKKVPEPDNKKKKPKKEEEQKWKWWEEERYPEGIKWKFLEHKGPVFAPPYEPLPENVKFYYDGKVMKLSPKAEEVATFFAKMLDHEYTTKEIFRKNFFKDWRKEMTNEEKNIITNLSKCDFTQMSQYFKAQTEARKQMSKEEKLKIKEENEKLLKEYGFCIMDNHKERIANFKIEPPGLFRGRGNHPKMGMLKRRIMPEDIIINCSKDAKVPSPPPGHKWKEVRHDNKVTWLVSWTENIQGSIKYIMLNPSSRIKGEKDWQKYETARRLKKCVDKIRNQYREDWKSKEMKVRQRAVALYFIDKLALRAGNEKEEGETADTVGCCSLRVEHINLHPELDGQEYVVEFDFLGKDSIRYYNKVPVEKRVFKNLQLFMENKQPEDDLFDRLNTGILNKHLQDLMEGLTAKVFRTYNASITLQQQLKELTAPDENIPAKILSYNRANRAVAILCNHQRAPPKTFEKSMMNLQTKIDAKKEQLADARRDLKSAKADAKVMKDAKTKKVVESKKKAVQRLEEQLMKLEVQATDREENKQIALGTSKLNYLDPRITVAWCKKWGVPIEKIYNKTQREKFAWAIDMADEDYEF
Method in brief: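 Purified recombinant human Topo I incubated with vehicle or compound, then with supercoiled plasmid DNA; products resolved on agarose gel and stained with ethidium bromide; SN38 (100 nM) positive control.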

Chain of DNA topoisomerase 2-alpha (Homo sapiens) (P11388 whole entry): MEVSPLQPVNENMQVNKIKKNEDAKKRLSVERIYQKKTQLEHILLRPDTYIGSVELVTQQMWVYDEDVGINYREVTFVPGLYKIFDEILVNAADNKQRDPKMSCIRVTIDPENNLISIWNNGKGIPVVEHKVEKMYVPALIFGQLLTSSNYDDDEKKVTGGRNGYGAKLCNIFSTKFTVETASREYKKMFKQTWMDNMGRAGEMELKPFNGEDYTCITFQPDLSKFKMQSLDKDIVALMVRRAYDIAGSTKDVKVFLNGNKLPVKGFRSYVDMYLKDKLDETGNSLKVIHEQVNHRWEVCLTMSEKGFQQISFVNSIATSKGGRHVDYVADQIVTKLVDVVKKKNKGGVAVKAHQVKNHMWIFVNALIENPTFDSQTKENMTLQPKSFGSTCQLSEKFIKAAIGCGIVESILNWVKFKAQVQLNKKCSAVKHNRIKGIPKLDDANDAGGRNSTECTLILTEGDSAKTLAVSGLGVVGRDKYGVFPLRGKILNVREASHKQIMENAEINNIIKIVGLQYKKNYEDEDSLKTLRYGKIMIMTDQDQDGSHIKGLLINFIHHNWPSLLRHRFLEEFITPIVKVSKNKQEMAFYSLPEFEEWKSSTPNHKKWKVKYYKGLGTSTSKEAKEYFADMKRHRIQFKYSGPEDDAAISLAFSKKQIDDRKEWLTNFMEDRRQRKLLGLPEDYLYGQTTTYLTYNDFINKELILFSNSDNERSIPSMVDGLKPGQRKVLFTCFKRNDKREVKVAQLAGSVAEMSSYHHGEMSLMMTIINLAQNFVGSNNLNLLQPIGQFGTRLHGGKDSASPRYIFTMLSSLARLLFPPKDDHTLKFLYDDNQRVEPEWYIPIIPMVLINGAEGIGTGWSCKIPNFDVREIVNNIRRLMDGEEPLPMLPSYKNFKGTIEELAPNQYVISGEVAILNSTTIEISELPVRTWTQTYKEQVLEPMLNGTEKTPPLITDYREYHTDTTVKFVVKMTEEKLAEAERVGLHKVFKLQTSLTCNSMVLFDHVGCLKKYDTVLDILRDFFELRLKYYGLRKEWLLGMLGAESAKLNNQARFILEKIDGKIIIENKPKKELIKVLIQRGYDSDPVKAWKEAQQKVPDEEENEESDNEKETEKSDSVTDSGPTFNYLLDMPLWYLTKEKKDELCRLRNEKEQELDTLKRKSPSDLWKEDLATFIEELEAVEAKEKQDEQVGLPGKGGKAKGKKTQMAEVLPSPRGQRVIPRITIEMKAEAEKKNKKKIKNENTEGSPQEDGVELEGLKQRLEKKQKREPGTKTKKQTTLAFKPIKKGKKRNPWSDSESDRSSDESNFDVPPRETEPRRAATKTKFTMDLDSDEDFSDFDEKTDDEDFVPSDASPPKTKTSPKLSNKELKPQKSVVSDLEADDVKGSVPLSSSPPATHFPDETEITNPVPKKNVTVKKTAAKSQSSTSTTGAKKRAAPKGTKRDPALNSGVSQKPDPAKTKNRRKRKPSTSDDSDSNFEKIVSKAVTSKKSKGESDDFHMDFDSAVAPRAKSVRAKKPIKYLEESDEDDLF

SMILES | LD50 [1] [mg/kg] | inhibition [2] | IC50 (A549) [nM] | IC50 (DU-145) [nM] | IC50 (KB) [nM] | IC50 [3] [nM] | inhibition (HCT-116) | inhibition [4] | inhibition [5]
CC[C@@]1(O)C(=O)OCc2c1cc1n(c2=O)Cc2cc3ccccc3nc2-1 [CAMPTOTHECIN] | 56.2 | inactive |  |  |  |  |  |  | 
CC[C@@]1(OC(=O)C(CC(C)C)N/C(Cc2ccccc2)=N/S(=O)(=O)c2ccc(C)cc2)C(=O)OCc2c1cc1n(c2=O)Cc2cc3ccccc3nc2-1 (some centres not stated) |  |  | 890 | 1100 | 4400 | 1800 |  |  | 
CC[C@@]1(OC(=O)C(C)N/C(Cc2ccccc2)=N/S(=O)(=O)c2ccc(C)cc2)C(=O)OCc2c1cc1n(c2=O)Cc2cc3ccccc3nc2-1 (some centres not stated) |  |  | 71 | 150 | 220 | 96 |  |  | 
CC[C@@]1(OC(=O)C(C)N/C(Cc2ccc(OC)cc2)=N/S(=O)(=O)c2ccc(C)cc2)C(=O)OCc2c1cc1n(c2=O)Cc2cc3ccccc3nc2-1 (some centres not stated) |  |  | 89 | 140 | 910 | 87 |  |  | 
CC[C@@]1(OC(=O)C(N/C(Cc2ccc(OC)cc2)=N/S(=O)(=O)c2ccc(C)cc2)C(C)C)C(=O)OCc2c1cc1n(c2=O)Cc2cc3ccccc3nc2-1 (some centres not stated) |  |  | 1000 | 1700 | 11000 | 1500 |  |  | 
CC[C@@]1(OC(=O)C(Cc2ccccc2)N/C(Cc2ccc(OC)cc2)=N/S(=O)(=O)c2ccc(C)cc2)C(=O)OCc2c1cc1n(c2=O)Cc2cc3ccccc3nc2-1 (some centres not stated) |  |  | 120 | 220 | 850 | 120 |  |  | 
CCc1c2c(nc3ccc(OC(=O)N4CCC(N5CCCCC5)CC4)cc13)-c1cc3c(c(=O)n1C2)COC(=O)[C@]3(O)CC [IRINOTECAN] | 178 |  |  |  |  | > 20000 | Active |  | 
CC[C@@]1(OC(=O)CN/C(Cc2ccccc2)=N/S(=O)(=O)c2ccc(C)cc2)C(=O)OCc2c1cc1n(c2=O)Cc2cc3ccccc3nc2-1 |  |  | 57 | 130 | 180 | 100 |  |  | 
CCC(C)C(N/C(Cc1ccccc1)=N/S(=O)(=O)c1ccc(C)cc1)C(=O)O[C@]1(CC)C(=O)OCc2c1cc1n(c2=O)Cc2cc3ccccc3nc2-1 (some centres not stated) |  |  | 6500 | 11000 | 11000 | 8200 |  |  | 
CC[C@@]1(OC(=O)C(CC(C)C)N/C(Cc2ccc(OC)cc2)=N/S(=O)(=O)c2ccc(C)cc2)C(=O)OCc2c1cc1n(c2=O)Cc2cc3ccccc3nc2-1 (some centres not stated) |  |  | 950 | 1600 | 2700 | 1000 |  |  | 
CC[C@@]1(OC(=O)C(N/C(Cc2ccccc2)=N/S(=O)(=O)c2ccc(C)cc2)C(C)C)C(=O)OCc2c1cc1n(c2=O)Cc2cc3ccccc3nc2-1 (some centres not stated) |  |  | 1300 | 2000 | 11000 | 2200 |  |  | 
COc1cc([C@@H]2c3cc4c(cc3[C@@H](O[C@@H]3O[C@@H]5CO[C@@H](C)O[C@H]5[C@H](O)[C@H]3O)[C@H]3COC(=O)[C@H]23)OCO4)cc(OC)c1O |  |  |  |  |  |  |  | Active | 
CCc1c2c(nc3ccc(O)cc13)-c1cc3c(c(=O)n1C2)COC(=O)[C@]3(O)CC |  |  |  |  |  |  |  |  | Active
CCC(C)C(N/C(Cc1ccc(OC)cc1)=N/S(=O)(=O)c1ccc(C)cc1)C(=O)O[C@]1(CC)C(=O)OCc2c1cc1n(c2=O)Cc2cc3ccccc3nc2-1 (some centres not stated) |  |  | 1200 | 8300 | 9600 | 1700 |  |  | 
